In PMC3544975 (Biochemical and biophysical research communications, 2012):
Where two headings read alike, the source gives them in different places.

Experiments:
human PMK [1] = target: T1, human PMK (Homo sapiens, UniProt Q15126); conditions: read-out: affinity of natural substrates; cited from earlier work
T1 sequence (Q15126 1-192): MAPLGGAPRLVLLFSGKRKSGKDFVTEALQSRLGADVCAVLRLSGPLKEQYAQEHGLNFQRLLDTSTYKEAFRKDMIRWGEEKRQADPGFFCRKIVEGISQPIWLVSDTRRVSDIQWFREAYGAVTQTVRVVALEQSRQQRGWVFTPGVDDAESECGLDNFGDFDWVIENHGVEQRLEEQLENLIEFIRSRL

human PMK [2] = target: T1, human PMK; assay: Fluorescence titration; assay type: binding
Method in brief: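 N-terminally His6-tagged human PMK was expressed in E. coli BL21(DE3) Rosetta and purified on Ni-Sepharose. Titration used 5 µM PMK in 20 mM potassium phosphate, 5 mM DTT, 100 mM KCl, 10% glycerol, pH 6.5, at 25 °C. Excitation was 295 nm, with emission recorded over 300–400 nm. The bound-minus-free intensity difference was fitted against ligand concentration to a one-site specific binding equation.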

SMILES	Kd (human PMK [1])	Kd (human PMK [2])
Nc1ncnc2c1ncn2[C@@H]1O[C@H](COP(=O)(O)OP(=O)(O)O)[C@@H](O)[C@H]1O [ADP, adenosine diphosphate]	19.9 ± 9 µM	
Nc1ncnc2c1ncn2[C@@H]1O[C@H](COP(=O)(O)OP(=O)(O)OP(=O)(O)O)[C@@H](O)[C@H]1O [ATP, adenosine-5'-triphosphate]	29 ± 6 µM	
O=c1cc(-c2ccc(O)c(O)c2)oc2cc(O)cc(O)c12 [luteolin]		61 ± 19.5 µM
